According to ChEMBL document CHEMBL1123762, “Synthesis and antiviral evaluation of carbocyclic analogues of 2-amino-6-substituted-purine 3'-deoxyribofuranosides” (1987):
In brackets after ≈: the same amount, converted by molar mass. Several values for one entry are separate records, joined by “and”; a condition that tells them apart may be missing. Identical values can stand only once.

Columns and labels:
Assay type in all cases: functional
Human alphaherpesvirus 1 [1] = assay: Antiviral activity is expressed as virus rating (VR) against the HSV-1 HF strain
Summary of the method: (§1)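 Virus rating (VR) from CPE inhibition in monolayers: HSV-1 377 and HSV-2 MS in Vero cells, HSV-1 HF in H.Ep.-2 cells, influenza A0/PR/8/34 in MDCK cells. A VR of 1.0 or more means definite, significant activity. A VR of 0.5–0.9 means marginal to moderate activity. A VR below 0.5 usually means no significant activity.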

Human alphaherpesvirus 1 [2] = assay: Antiviral activity is expressed as virus rating (VR) against the HSV-1 377 strain; summary of the method: as §1
[3] = Ratio measured as the VR of C-3''-deoxyribofuranoside to the VR at a MIC of 34 ug/mL
[4] = Ratio measured as the VR of C-3''-deoxyribofuranoside to the VR at a MIC of 6 ug/mL
[5] = Ratio measured as the VR of C-3''-deoxyribofuranoside to the VR at a MIC of 56 ug/mL
[6] = Ratio measured as the VR of C-3''-deoxyribofuranoside to the VR at a MIC of 15 ug/mL
Human alphaherpesvirus 1 [7] = assay: Antiviral activity against the HSV-1 HF strain from monolayers of human epidermoid carcinoma (H.Ep.-2) cells
Summary of the method: (§2)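 Cytopathic effect (CPE) inhibition in cell monolayers. Host cells: HSV-1 strain 377 (TK+) and HSV-2 strain MS (TK+) in Vero cells; HSV-1 strain HF (TK−) in H.Ep.-2 cells; influenza A0/PR/8/34 in Madin-Darby canine kidney cells. MIC50 is the concentration giving 50% inhibition of virus-induced CPE. ara-A was run as the positive control in the HSV tests.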

Human alphaherpesvirus 1 [8] = assay: Antiviral activity against the HSV-1 377 strain from monolayers of vero cells; summary of the method: as §2
[9] = Ratio measured as the VR of C-3''-deoxyribofuranoside to the VR at a MIC of 18 ug/mL
[10] = system: unidentified influenza virus; assay: Antiviral activity against the influenza Ao/PR/8/34 virus strain; summary of the method: as §2
[11] = system: unidentified influenza virus; assay: Antiviral activity is expressed as virus rating (VR) against the influenza Ao/PR/8/34 virus strain; summary of the method: as §1
[12] = Ratio measured as the VR of C-3''-deoxyribofuranoside to the VR at a MIC of 3 ug/mL
[13] = Ratio measured as the VR of C-3''-deoxyribofuranoside to the VR at a MIC of 54 ug/mL
[14] = Ratio measured as the VR of C-3''-deoxyribofuranoside to the VR at a MIC of 14 ug/mL

SMILES | VR (Human alphaherpesvirus 1 [1]) | VR (Human alphaherpesvirus 1 [2]) | MIC50 (Human alphaherpesvirus 1 [7]) [µg/mL] | MIC50 [10] [µg/mL] | VR [11] | further results
Nc1ncnc2c1ncn2[C@@H]1O[C@H](CO)[C@@H](O)[C@@H]1O [VIDARABINE] | 2.4 | 2 and 2.1 | 6 (≈ 22.5 µM) | – | – | Ratio [3]: 0.95; Ratio [4]: 0.63; Ratio [5]: 1.44; Ratio [6]: 1.3; MIC50 (Human alphaherpesvirus 1 [8]): 15 µg/mL and 18 µg/mL and 34 µg/mL; Ratio [9]: 1.5
Nc1nc(O)c2ncn(C3CC(CO)CC3O)c2n1 (configuration not stated) | 0 | 2.6 and 3.1 and 1.9 | – | 260 (≈ 980 µM) | 1.3 | –
Nc1nc(Cl)c2ncn([C@@H]3C[C@H](CO)C[C@H]3O)c2n1 | 1.5 | 0.1 | 190 (≈ 670 µM) | > 284 | 0.5 | –
Nc1nc(N)c2nnn(C3CC(CO)CC3O)c2n1 (configuration not stated) | – | – | – | 200 (≈ 754 µM) | 1.3 | –
Nc1nc2c(ncn2COCCO)c(=O)[nH]1 [ACYCLOVIR] | 0 | 5.7 | – | – | – | Ratio [12]: 0.33; MIC50 (Human alphaherpesvirus 1 [8]; Human alphaherpesvirus 1, read-out: MIC50): 3 µg/mL (≈ 13.3 µM)
NC(=O)c1ncn([C@@H]2O[C@H](CO)[C@@H](O)[C@H]2O)n1 [RIBAVIRIN] | – | – | – | – | 2.6 and 2.9 | Ratio [13]: 0.19; Ratio [14]: 0.45
